Experiment [1] deals with Bifunctional dihydrofolate reductase-thymidylate synthase (Plasmodium falciparum K1) (UniProt P13922). Description: Ratio of binding affinity for mutant (N51I+C59R+S108N) to that of wild type dihydrofolate reductase. In outline:
(§1)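 Each ratio is Ki for the mutant PfDHFR divided by Ki for wild-type PfDHFR. The recombinant enzymes were expressed in E. coli BL21(DE3)pLysS and purified on methotrexate-Sepharose. Ki was derived assuming inhibitors compete with substrate binding.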

The test system of experiment [2] is BC. Description: Relative antiplasmodial activity to cytotoxicity in Plasmodium falciparum Csl-2 infected BC cells. The class given is functional.
Experiment [3] relates to Vero. Description: Relative antiplasmodial activity to cytotoxicity in Plasmodium falciparum Csl-2 infected Vero cells. The class given is functional.
Experiment [4] relates to KB. Description: Relative antiplasmodial activity to cytotoxicity in Plasmodium falciparum Csl-2 infected KB cells. The class given is functional.
The subject of experiment [5] is Vero. Description: In vitro cytotoxicity against Plasmodium falciparum infected vero cell line. The settings on record: Chlorocebus sabaeus. The class given is functional, cell-based. In outline:
(§2)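 Cytotoxicity (IC50, μM) run against three mammalian lines: Vero (African green monkey kidney fibroblasts), KB (human epidermoid carcinoma) and BC (human breast cancer). Testing followed the Skehan et al. protocol.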

Experiment [6] has as its system Bifunctional dihydrofolate reductase-thymidylate synthase (Plasmodium falciparum K1), P13922 [UNDEFINED MUTATION]. Description: Ratio of binding affinity for mutant (N51I+C59R+S108N+I164L) to that of wild type dihydrofolate reductase. The method in brief:
as §1

Experiment [7] concerns Vero. Description: Relative antiplasmodial activity to cytotoxicity in Plasmodium falciparum V1/S infected Vero cells. The class given is functional.
The target in experiment [8] is Bifunctional dihydrofolate reductase-thymidylate synthase (Plasmodium falciparum K1, UniProt P13922). Description: Binding affinity towards wild-type dihydrofolate reductase of Plasmodium falciparum.
The target in experiment [9] is Bifunctional dihydrofolate reductase-thymidylate synthase (Plasmodium falciparum K1, UniProt P13922, C59R/I164L/N51I/S108N). Description: Binding affinity towards mutant dihydrofolate reductase (N51I+C59R+S108N+I164L DHFR) of Plasmodium falciparum.
In experiment [10] the target is Bifunctional dihydrofolate reductase-thymidylate synthase (Plasmodium falciparum K1, UniProt P13922, C59R/I164L/S108N). Description: Binding affinity towards mutant dihydrofolate reductase (C59R+S108N+I164L DHFR) of Plasmodium falciparum.
For experiment [11], the system named is Vero. Description: Relative antiplasmodial activity to cytotoxicity in Plasmodium falciparum TM4/8.2 infected Vero cells. The class given is functional.
For experiment [12], the system named is KB. Description: Relative antiplasmodial activity to cytotoxicity in Plasmodium falciparum TM4/8.2 infected KB cells. The class given is functional.
For experiment [13], the system named is Bifunctional dihydrofolate reductase-thymidylate synthase (Plasmodium falciparum K1), P13922 [UNDEFINED MUTATION]. Description: Ratio of binding affinity for mutant (C59R+S108N+I164L) to that of wild type dihydrofolate reductase. In outline:
as §1

Experiment [14] relates to KB. Description: Relative antiplasmodial activity to cytotoxicity in Plasmodium falciparum V1/S infected KB cells. The class given is functional.
The test system of experiment [15] is KB. Description: In vitro cytotoxicity against Plasmodium falciparum infected KB cell line. The class given is functional, cell-based. Conditions: Homo sapiens. In outline: as §2
Experiment [16] concerns BC. Description: Relative antiplasmodial activity to cytotoxicity in Plasmodium falciparum TM4/8.2 infected BC cells. The class given is functional.
For experiment [17], the system named is BC. Description: In vitro cytotoxicity against BC cell line. The settings on record: Homo sapiens.
Experiment [18] addresses Bifunctional dihydrofolate reductase-thymidylate synthase (Plasmodium falciparum K1, UniProt P13922, C59R/N51I/S108N). Description: Binding affinity towards mutant dihydrofolate reductase (N51I+C59R+S108N DHFR) of Plasmodium falciparum.
In experiment [19] the test system is Bifunctional dihydrofolate reductase-thymidylate synthase (Plasmodium falciparum K1), P13922 [UNDEFINED MUTATION]. Description: Ratio of binding affinity for mutant (A16V+S108T) to that of wild type dihydrofolate reductase. In outline:
as §1

The target in experiment [20] is Bifunctional dihydrofolate reductase-thymidylate synthase (Plasmodium falciparum K1, UniProt P13922, A16V/S108T). Description: Binding affinity towards mutant dihydrofolate reductase (A16V+S108T DHFR) of Plasmodium falciparum.

By IC50 is commonly meant the concentration that gives 50% inhibition. By Ki is commonly meant the dissociation constant of the complex between target and ligand, obtained from inhibition or displacement. High values mean a looser hold on the target, low ones a stronger hold on the target.

Chain of Bifunctional dihydrofolate reductase-thymidylate synthase (Plasmodium falciparum K1, UniProt P13922, C59R/N51I/S108N) (P13922 whole entry, looked up, stated change not applied): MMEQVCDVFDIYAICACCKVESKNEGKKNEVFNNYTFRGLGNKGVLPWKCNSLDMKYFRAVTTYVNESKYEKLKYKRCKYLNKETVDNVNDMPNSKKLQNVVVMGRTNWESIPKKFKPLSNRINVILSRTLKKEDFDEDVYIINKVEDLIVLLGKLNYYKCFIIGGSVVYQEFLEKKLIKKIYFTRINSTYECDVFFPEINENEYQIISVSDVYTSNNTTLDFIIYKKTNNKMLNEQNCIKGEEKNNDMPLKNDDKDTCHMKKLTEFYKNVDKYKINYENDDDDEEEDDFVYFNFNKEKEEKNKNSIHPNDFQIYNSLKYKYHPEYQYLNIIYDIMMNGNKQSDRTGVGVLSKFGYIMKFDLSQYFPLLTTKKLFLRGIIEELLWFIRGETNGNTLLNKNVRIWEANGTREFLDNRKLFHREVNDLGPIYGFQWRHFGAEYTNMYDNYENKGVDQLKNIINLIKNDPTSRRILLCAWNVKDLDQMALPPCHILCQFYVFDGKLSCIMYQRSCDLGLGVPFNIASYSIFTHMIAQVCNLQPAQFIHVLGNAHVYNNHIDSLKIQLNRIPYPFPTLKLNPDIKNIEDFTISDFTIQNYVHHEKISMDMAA
Chain of Bifunctional dihydrofolate reductase-thymidylate synthase (Plasmodium falciparum K1), P13922 [UNDEFINED MUTATION] (P13922 whole entry, looked up, stated change not applied): as above
Chain of Bifunctional dihydrofolate reductase-thymidylate synthase (Plasmodium falciparum K1, UniProt P13922, C59R/I164L/S108N) (P13922 whole entry, looked up, stated change not applied): as above
Chain of Bifunctional dihydrofolate reductase-thymidylate synthase (Plasmodium falciparum K1) (P13922 whole entry, looked up): as the sequence (P13922 whole entry, looked up, stated change not applied) above
Chain of Bifunctional dihydrofolate reductase-thymidylate synthase (Plasmodium falciparum K1, UniProt P13922) (P13922 whole entry): as the sequence (P13922 whole entry, looked up, stated change not applied) above
Chain of Bifunctional dihydrofolate reductase-thymidylate synthase (Plasmodium falciparum K1, UniProt P13922, C59R/I164L/N51I/S108N) (P13922 whole entry, looked up, stated change not applied): as above
Chain of Bifunctional dihydrofolate reductase-thymidylate synthase (Plasmodium falciparum K1, UniProt P13922, A16V/S108T) (P13922 whole entry, looked up, stated change not applied): as above

With `Nc1nc(N)c(-c2cccc(Cl)c2)c(CCCc2ccccc2)n1`, the Ratio in experiment [1] was 1.7; in [6], 1.7; in experiment [13] it was 1.8. The Safety ratio with BC [2] amounted to 0.4; in the experiment on Vero [3], 0.6; in the experiment with KB [4], 0.4; with Vero [7], 0.4; in the experiment with Vero [11] it was 3.1; in the experiment with KB [12] it was 2.4. The Safety ratio in the experiment on KB [14] came out at 0.3; with BC [16] it was 2.4. The IC50 in the experiment on Vero [5] stood at 2.1 µM; in the experiment with KB [15] it was 1.6 µM; in the experiment on BC [17], 1.6 µM. The Ki in experiment [8] came to 1.2 nM; in experiment [9] it was 2 nM; in experiment [10], 2.2 nM; in [18] it was 2 nM.

On to `NC1=NC(c2ccccc2)N(c2cccc(Cl)c2)C(N)=N1` (stereo unspecified), for which the Ratio in [1] was 9.5; in experiment [19], 0.9; in experiment [6], 84.1; in experiment [13], 18.5. Moreover, the Safety ratio was determined as 672 in the experiment with BC [2]; 1000 in the experiment with Vero [3]; 348 in the experiment with KB [4]; 312 in the experiment on Vero [7]; 446 with Vero [11]; 155 with KB [12]. The values for the Safety ratio in the experiment with KB [14] and in the experiment on BC [16] were 109 and 300, respectively. Moreover, the Ki in experiment [20] was 10.5 nM; in experiment [8] it was 11.7 nM; in [9] it was 984 nM; in experiment [10], 217 nM; in [18], 111 nM. In addition, the IC50 amounted to 250 µM in the experiment on Vero [5], 87 µM with KB [15] and 168 µM with BC [17].

Take `CC1(C)N=C(N)N=C(N)N1c1ccc(Cl)cc1` [CYCLOGUANIL]: the Ratio in experiment [1] was determined as 20.9; in experiment [19], 876; in [6], 280; in [13], 190. The Safety ratio in the experiment with BC [2] was >1.3; with Vero [3], > 1.3; in the experiment on KB [4], 1.1; with Vero [11], >1250; with KB [12], 1025; in the experiment on KB [14] it was <0.4. In addition, the Safety ratio in the experiment on BC [16] is given as >1250. For the same compound, the values for the half-inhibitory concentration (IC50) in the experiment with Vero [5], with KB [15] and in the experiment with BC [17] were > 50 µM, 41 µM and > 50 µM, respectively. Further, the Ki in experiment [8] amounted to 1.5 nM; in [9] it was 420 nM; in experiment [10], 285 nM; in [18], 31.4 nM.

For the origin of these results see ChEMBL document CHEMBL1138835, “Inhibitors of multiple mutants of Plasmodium falciparum dihydrofolate reductase and their antimalarial activities” (J Med Chem, 2004).
